CAL PDZ FP-1 – CAL PDZ peptide-binding inhibitors, primary screen, biochemical, fluorescence polarization, Cer-tagged CAL PDZ, HTS | Golgi-associated PDZ and coiled-coil motif-containing protein (Homo sapiens), Q9HD26 | purified CAL PDZ, TMR-peptide fluorescence polarization, 1 h | inhibition, % at 20 µM | 0.02% of 330,000 active | AID 504414, 2011;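 active means highest replicate inhibition of at least 40%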;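 further: plate controls were DMSO neutral control wells for no effect and unlabeled competitor peptide control wells for full effect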
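Material: tagged CAL PDZ domain; buffer or medium: 25 mM sodium phosphate pH 7.4, 150 mM NaCl, TCEP, IgG, Thesit; compound dosing: single point, 20 µM; schedule: 1 h incubation at room temperature before polarization reading; measured by: FP readout, S and P plane fluorescence; read-out basis: percent inhibition from loss of millipolarization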
CAL PDZ FP-2 – untagged CAL PDZ binding inhibitors, primary screen, biochemical, fluorescence polarization, HTS | Golgi-associated PDZ and coiled-coil motif-containing protein (Homo sapiens), Q9HD26 | purified CAL PDZ, TMR-peptide fluorescence polarization, 1 h | inhibition, % at 24.9 µM | AID 602252, 2012 | 0.92% of 300,000 active;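 active means mean inhibition of at least 30% with at least half of replicates also reaching 30%; inconclusive means no clear call, values can overlap the other calls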;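 further: 0% = DMSO neutral control and 100% = excess unlabeled competitor peptide PRC23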
CDK5 inh – inhibitors of human CDK5/p35 kinase, primary screen, biochemical, single concentration | 0.01% of 330,000 active | inhibition, % at 10 µM | Recombinant CDK5/p35, ADP-Glo luminescence, 60 min;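 active means highest replicate inhibition of at least 50% and at least 75% of replicates reaching 50%; inconclusive means only one of the two criteria met; inactive means both criteria failed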;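 further: plate controls were DMSO neutral control for no effect and GW8510 at 10 µM for full effect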
dFosB activator – activators of delta FosB homodimer, primary screen, biochemical, fluorescence polarization, TAMRA-CDK5 oligo, single point; Protein FosB (Mus musculus), P13346; purified delta FosB; percent of positive-control signal above neutral wells; activation, % at 25 µM; 0.99% of 340,000 active;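 active means mean activation above about 17%, with every replicate also reaching it, limit read from the data, passing the limit was not always enough; inconclusive means only one of the two conditions met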
Target sequence (P13346 whole entry, looked up): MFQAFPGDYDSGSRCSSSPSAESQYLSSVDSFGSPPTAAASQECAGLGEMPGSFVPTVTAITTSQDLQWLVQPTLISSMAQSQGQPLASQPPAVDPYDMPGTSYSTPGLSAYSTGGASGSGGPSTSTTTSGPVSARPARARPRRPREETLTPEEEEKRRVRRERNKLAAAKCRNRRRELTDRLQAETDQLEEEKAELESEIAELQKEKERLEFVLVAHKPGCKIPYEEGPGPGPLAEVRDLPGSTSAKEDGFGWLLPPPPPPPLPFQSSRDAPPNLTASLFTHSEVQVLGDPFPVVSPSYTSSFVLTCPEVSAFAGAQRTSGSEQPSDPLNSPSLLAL
DYRK1A inh – rat Dyrk1A kinase inhibitors, primary screen, biochemical, single point, plate reader; ADP-Glo luminescence, NFATc1 peptide; 0.43% of 310,000 active; AID 504441, 2011; Dual specificity tyrosine-phosphorylation-regulated kinase 1A (Rattus norvegicus), Q63470; inhibition, % at 12.5 µM; in the data active means inhibition above about 50%;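 further: plate controls were vehicle with enzyme for no effect and no enzyme for full effect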
Rtt109 HAT inh – inhibitors of C. albicans Rtt109/Vps75 HAT, primary screen, biochemical, ThioGlo CoA-SH fluorescence, plate reader; Histone acetyltransferase RTT109 (Candida albicans (strain SC5314 / ATCC MYA-2876)), …; purified Rtt109/Vps75, 4 h; inhibition, % at 34.9 µM; 0.16% of 330,000 active; AID 540336, 2011;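 active means inhibition of at least 50% in every replicate; inconclusive means best replicate reaches 50% inhibition but some replicates fall short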
Numbers without * were called inactive; ? = inconclusive; / = no result given; + = active, no number. Compounds with a hit are over-represented: about 2.2% of the library has one in this group of screens.

SMILES	CAL PDZ FP-1	CAL PDZ FP-2	CDK5 inh	dFosB activator	DYRK1A inh	Rtt109 HAT inh
CCOC(=O)NC(=O)COC(=O)CCCSc1nc2ccccc2s1	71*	-1	0	-8	15	1
Cc1ccc(O)c(Nc2c3ccccc3nc3ccccc23)c1	1	2	2	35*	3	5
Cc1sc2ncnc(N3CCC(C(=O)Nc4sc5c(c4C(N)=O)CCC(C)C5)CC3)c2c1C (stereo not given)	0	/	0	1	-2	2
CC(=O)Nc1ccc2c(c1)CCc1ccccc1-2	-1	-4	-1	-9	9	-6
COc1ccc(CNC(=O)N[C@@H](CC(C)C)C(=O)O)cc1OC	-4	-7	1	-2	-10	-15
CC(C)[C@H](NC(=O)c1ccco1)C(=O)OCC(=O)Nc1cccc(F)c1	-1	69*	1	-8	/	7
Cc1nn(Cc2ccccc2Cl)c2sc(C(=O)NC(C)(C)C)cc12	-1	-3	1	-13	1	0
COc1ccc(C(=O)NCCCNC(=O)c2cccnc2)cc1Br	-1	1	0	1	-9	-5
CC(=O)c1cccc(CN2CCN(CC=C(C)C)C(CCO)C2)c1 (stereo not given)	/	51*	1	7	-2	-23
Cc1ccc(NC(=O)NC2CC(=O)N(c3ccc4c(c3)OCCO4)C2)c(C)c1 (stereo not given)	-1	/	1	-3	-5	-8
CC(CC(=O)Nc1cccnc1)c1ccccc1 (stereo not given)	0	-3	-1	-3	-3	-11
COc1ccc(C(CNC(=O)c2oc3ccccc3c2C)N2CCCC2)cc1 (stereo not given)	-2	-1	0	0	1	-6
CC12CCC(C(=O)N(c3nccs3)C1=O)C2(C)C (stereo not given)	0	2	-1	1	7	6
COc1ccc(-c2cn3ccccc3n2)cc1[N+](=O)[O-]	-1	-2	0	-8	-2	11
N=c1c[n+](N2CCOCC2)[n-]o1	1	2	2	1	-1	56*
Cc1noc(C)c1COc1ccc(C(=O)N2CCN(S(=O)(=O)c3ccc(Cl)cc3)CC2)cc1	-1	39*	2	-9	-4	-14
Cc1ccc(NC(=O)c2cc3cccc([N+](=O)[O-])c3[nH]2)cc1	-1	67*	1	11	2	5
CC1CCCC(C)N1C(=O)c1ccc(S(=O)(=O)NCc2ccco2)cc1 (stereo not given)	-1	-7	-3	-6	-3	-2
COC(=O)c1ccc(NC(=O)CCN2CCOCC2)cc1	0	-5	1	1	-8	11
CC(=O)c1ccc(N2CCN(S(=O)(=O)c3ccc4c(c3)CC(C)N4C(=O)C3CC3)CC2)cc1 (stereo not given)	0	72*	-1	-8	-3	1
COc1ccc(C)cc1-n1c(=O)c2ccccc2c2ccccc2c1=O	-1	+	-3	-8	/	-2
COc1ccc(CC2CCOC2=O)cc1 (stereo not given)	0	62*	-1	7	-6	-2
O=C(C=C1CCN(c2ncc(C(F)(F)F)cc2Cl)CC1)NNC(=O)Nc1ccc(Cl)cc1	5	74*	-1	6	1	-6
CC(=O)Oc1ccc(-c2ccc(C(=O)OCC(=O)N(C)CC(=O)Nc3ccccc3Cl)cc2)cc1	-4	5	-1	0	28	20
O=Cc1ccc(OC(=O)/C=C/c2ccccc2)cc1	0	79*	2	6	-1	-5
SMILES	CAL PDZ FP-1	CAL PDZ FP-2	CDK5 inh	dFosB activator	DYRK1A inh	Rtt109 HAT inh
CCC(CC)C(=O)NCCc1ccc(OC)c(OC)c1	0	60*	/	-3	-3	0
Cc1oc(-c2ccccc2)nc1C(=O)OCC(=O)NC(C)c1ccccc1 (stereo not given)	-1	-2	-2	-12	/	-3
CC(C)C[C@H]1CN([C@@H](Cc2ccc(O)cc2)CN2CCC[C@@H]2CN2C(=O)C(=O)NC[C@@H]2Cc2ccccc2)C(=O)C(=O)N1CC1CCCCC1	-1	-3	0	-10	/	-3
CCOc1ccc(-c2nc(C#N)c(NCC3CCCO3)o2)cc1 (stereo not given)	-2	-2	-1	-2	4	/
Cc1ccc(N2CC(C(=O)Nc3ccc(N(C)C)cc3)CC2=O)cc1C (stereo not given)	1	60*	1	-6	/	-2
CCOC(=O)C1CCCCN1Cc1cccc(Oc2ccccc2)c1 (stereo not given)	-1	6	-3	-15	5	6
CCOC(=O)C1=C(C)NC(=S)N(C(C)=O)C1c1ccc(Cl)cc1 (stereo not given)	-4	-3	11	-17	/	63*
Cc1ccc(OCCNCc2ccccc2)c(C)c1	3	-1	-1	-3	-5	4
C(=N\Nc1nc2ccccc2[nH]1)/c1ccccn1	-2	-3	6	-1	9	-8
COc1ccc(NC(=O)NNC(=O)c2ccc(Cl)cc2Cl)cc1OC	0	1	0	-4	/	11
CCOc1ccc(C(=O)NCC2OCCc3ccccc32)cc1 (stereo not given)	0	0	-1	-1	36	-8
CCN(CC)c1ccc(/C=N/Nc2nc3ccccc3[nH]2)c(O)c1	2	-1	0	32*	5	-11
CC(C)(C)NC(=O)/C(=C\c1ccccc1F)NC(=O)c1ccc([N+](=O)[O-])cc1	-1	70*	1	2	-1	-2
CSc1ncccc1C(=O)OCC(=O)Nc1cccc(S(=O)(=O)N2CCOCC2)c1	-2	-8	0	6	12	6
N#Cc1ccc(NC(=S)NCCN2CCOCC2)cc1	-1	91*	-1	3	-3	-6
COc1ccc(S(=O)(=O)N2CCOCC2)cc1NC(=O)CSc1nnc2c(n1)[nH]c1ccccc12	-4	0	1	14	1	-3
COCc1cc(Sc2ccc(Cl)cc2)nc(-c2ccccc2)n1	-1	/	0	-6	-7	-5
COCc1cc(Sc2cccc(Cl)c2Cl)nc(-c2ccccc2)n1	-1	36*	-1	1	-4	4
